Key:
Rattus norvegicus [1] = species: Rattus norvegicus; experiment: Compound was evaluated for alpha -rate constant, in liver microsomes from beta-naphthoflavone-exposed rats; conditions: Microsome
In short: (§1)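 Rats (male Sprague-Dawley, 75-125 g) dosed ip with 3MC or βNF, 50 mg/kg in corn oil, on 3 successive days; liver microsomes isolated day 4. 7-Ethoxycoumarin deethylation (2.5-300 μM substrate) measured with inhibitor present; KM and Vmax by Eisenthal–Cornish-Bowden direct linear method. Ki from x-intercept of least-squares KM/Vmax vs [I]; αKi from x-intercept of 1/Vmax vs [I].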

Rattus norvegicus [2] = species: Rattus norvegicus; experiment: Michaelis-Menten constant for 7-ethoxycoumarin deethylation in rat liver microsomes exposed to beta-naphthoflavone at 10 uM […]; conditions: Microsome
In short: (§2)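 Liver microsomes from male Sprague-Dawley rats given 3MC or βNF ip (50 mg/kg/day, corn oil, 3 days), harvested day 4. NADPH-regenerating system in 0.1 M Tris-HCl pH 7.4. Substrate 2.5-300 μM final. Inhibitor added from methanol stock. Reaction started with 0.375-0.56 mg microsomal protein, run 4 min at 37 °C, stopped with TCA. 7-Hydroxycoumarin fluorescence read at pH 10.3. At least four assays per substrate concentration. KM and Vmax by direct linear method, with distribution-free 95% confidence limits.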

Rattus norvegicus [3] = species: Rattus norvegicus; experiment: Maximum rate constant for 7-ethoxycoumarin deethylation in rat liver microsomes exposed to beta-naphthoflavone at 50 uM; conditions: Microsome; in short: as §2
Rattus norvegicus [4] = species: Rattus norvegicus; experiment: Maximum rate constant for 7-ethoxycoumarin deethylation in rat liver microsomes exposed to beta-naphthoflavone at 150 uM; conditions: Microsome; in short: as §2
Rattus norvegicus [5] = species: Rattus norvegicus; experiment: Maximum rate constant for 7-ethoxycoumarin deethylation in rat liver microsomes exposed to beta-naphthoflavone at 100 uM; conditions: Microsome; in short: as §2
Rattus norvegicus [6] = species: Rattus norvegicus; experiment: Michaelis-Menten constant for 7-ethoxycoumarin deethylation in rat liver microsomes exposed to beta-naphthoflavone at 150 uM; conditions: Microsome; in short: as §2
[7] = Compound was evaluated for inhibition constant, in liver microsomes from beta-naphthoflavone-exposed rats; set-up: species or system Rattus norvegicus, Microsome
Rattus norvegicus [8] = species: Rattus norvegicus; experiment: Michaelis-Menten constant for 7-ethoxycoumarin deethylation in rat liver microsomes exposed to beta-naphthoflavone at 50 uM; conditions: Microsome
In short: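 Liver microsomes from young male Sprague-Dawley rats (75-125 g) given the inducer ip in corn oil at 50 mg/kg on 3 successive days, microsomes isolated on day 4. 7-Ethoxycoumarin (2.5 to 300 μM final) in 0.1 M Tris-HCl pH 7.4 with NADPH-regenerating system. Reaction started with microsomal protein (0.375-0.56 mg), run 4 min at 37 °C, stopped with TCA. 7-Hydroxycoumarin read fluorometrically at pH 10.3. Inhibitor added from methanol stock, ≥4 assays per condition. KM/Vmax obtained by the Eisenthal–Cornish-Bowden direct linear method with 95% distribution-free confidence limits.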

Rattus norvegicus [9] = species: Rattus norvegicus; experiment: Maximum rate constant for 7-ethoxycoumarin deethylation in rat liver microsomes exposed to 3-methylcholanthrene at concentration of 25 nM; conditions: Microsome
Rattus norvegicus [10] = species: Rattus norvegicus; experiment: Michaelis-Menten constant for 7-ethoxycoumarin deethylation in rat liver microsomes exposed to beta-naphthoflavone at 27.5 uM; conditions: Microsome; in short: as §2
Rattus norvegicus [11] = species: Rattus norvegicus; experiment: Vmax determined by 7-ethoxycoumarin deethylation in the presence by liver microsomes from rats exposed to 3-methylcholanthrene at concentration of 10 nM; conditions: Microsome
Rattus norvegicus [12] = species: Rattus norvegicus; experiment: Compound was evaluated for alpha -rate constant, in liver microsomes from 3-methylcholanthrene-exposed rats; conditions: Microsome; in short: as §1
Rattus norvegicus [13] = species: Rattus norvegicus; experiment: Maximum rate constant for 7-ethoxycoumarin deethylation in rat liver microsomes exposed to 3-methylcholanthrene at concentration of 50 nM; conditions: Microsome
Rattus norvegicus [14] = species: Rattus norvegicus; experiment: Michaelis-Menten constant for 7-ethoxycoumarin deethylation in rat liver microsomes exposed to 3-methylcholanthrene at a concentration of 50 uM; conditions: Microsome; in short: as §2
Rattus norvegicus [15] = species: Rattus norvegicus; experiment: Maximum rate constant for 7-ethoxycoumarin deethylation in rat liver microsomes exposed to beta-naphthoflavone at 5 uM; conditions: Microsome; in short: as §2
Rattus norvegicus [16] = species: Rattus norvegicus; experiment: Maximum rate constant for 7-ethoxycoumarin deethylation in rat liver microsomes exposed to beta-naphthoflavone at concentration of 27.5 uM; conditions: Microsome; in short: as §2
Rattus norvegicus [17] = species: Rattus norvegicus; experiment: Michaelis-Menten constant for 7-ethoxycoumarin deethylation in rat liver microsomes exposed to 3-methylcholanthrene at a concentration of 10 nM; conditions: Microsome
Rattus norvegicus [18] = species: Rattus norvegicus; experiment: Michaelis-Menten constant for 7-ethoxycoumarin deethylation in rat liver microsomes exposed to 3-methylcholanthrene at a concentration of 25 uM; conditions: Microsome; in short: as §2
[19] = Compound was evaluated for inhibition constant, in liver microsomes from 3-methylcholanthrene-exposed rats; set-up: species or system Rattus norvegicus, Microsome
Rattus norvegicus [20] = species: Rattus norvegicus; experiment: Michaelis-Menten constant for 7-ethoxycoumarin deethylation in rat liver microsomes exposed to beta-naphthoflavone at 5 uM; conditions: Microsome; in short: as §2
Rattus norvegicus [21] = species: Rattus norvegicus; experiment: Maximum rate constant for 7-ethoxycoumarin deethylation in rat liver microsomes exposed to beta-naphthoflavone at 2.5 uM; conditions: Microsome; in short: as §2
Rattus norvegicus [22] = species: Rattus norvegicus; experiment: Maximum rate constant for 7-ethoxycoumarin deethylation in rat liver microsomes exposed to beta-naphthoflavone at 1 uM; conditions: Microsome; in short: as §2
Rattus norvegicus [23] = species: Rattus norvegicus; experiment: Michaelis-Menten constant for 7-ethoxycoumarin deethylation in rat liver microsomes exposed to beta-naphthoflavone at 1 uM; conditions: Microsome; in short: as §2
Rattus norvegicus [24] = species: Rattus norvegicus; experiment: Michaelis-Menten constant for 7-ethoxycoumarin deethylation in rat liver microsomes exposed to beta-naphthoflavone at 2.5 uM; conditions: Microsome; in short: as §2

Alpha Ki (Rattus norvegicus [1]) [nM] | Vmax (pM min-1 mg-1) (Rattus norvegicus [3]) | Ki [7] [nM] | Km (Rattus norvegicus [8]) [µM] | Vmax (pM min-1 mg-1) (Rattus norvegicus [15]) | Km (Rattus norvegicus [20]) [µM] | Compound | Alpha Ki (Rattus norvegicus [12]) [nM] | also measured
430000 | 819 | 27000 | 28.4 | – | – | c1ccc(-n2cccc2)cc1 | – | Km (Rattus norvegicus [2]): 41.2 µM; Vmax (pM min-1 mg-1) (Rattus norvegicus [4]): 669; Vmax (pM min-1 mg-1) (Rattus norvegicus [5]): 760; Km (Rattus norvegicus [6]): 64.3 µM
48 | 665 | 24 | 25.7 | 1220 | 18.5 | O=c1cc(-c2ccccc2)oc2c1ccc1ccccc12 [ALPHA-NAPHTHOFLAVONE] | 33 | Vmax (pM min-1 mg-1) (Rattus norvegicus [9]): 108; Km (Rattus norvegicus [10]): 17 µM; Vmax (pM min-1 mg-1) (Rattus norvegicus [11]): 137; Vmax (pM min-1 mg-1) (Rattus norvegicus [13]): 69; Km (Rattus norvegicus [14]): 23.4 µM; Vmax (pM min-1 mg-1) (Rattus norvegicus [16]): 904; Km (Rattus norvegicus [17]): 19.6 µM; Km (Rattus norvegicus [18]): 17.3 µM; Ki [19]: 17 nM
1400 | – | 300 | – | 227 | 41.7 | CC(C)c1ccccc1-n1ccnc1 | – | Vmax (pM min-1 mg-1) (Rattus norvegicus [21]): 346; Vmax (pM min-1 mg-1) (Rattus norvegicus [22]): 734; Km (Rattus norvegicus [23]): 22.1 µM; Km (Rattus norvegicus [24]): 35.8 µM

Compound | Alpha Ki (Rattus norvegicus [1]) [nM] | Vmax (pM min-1 mg-1) (Rattus norvegicus [3]) | Ki [7] [nM] | Km (Rattus norvegicus [8]) [µM] | Vmax (pM min-1 mg-1) (Rattus norvegicus [15]) | Km (Rattus norvegicus [20]) [µM] | Alpha Ki (Rattus norvegicus [12]) [nM] | also measured
c1ccc(-c2c[nH]cn2)cc1 | 75000 | – | – | – | – | – | 64000 | –
